The values that follow come from article PMC7194280 (Leukemia, 2018).

Data set [1] relates to PDIA3. The experiment in a line: Insulin reduction assay. The class given is biochemical. The method in brief: (§1)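 The assay measured reductase activity of recombinant PDI family isoforms through insulin reduction, followed as insulin aggregation (turbidity) kinetic traces. A dose range of test compound was applied. IC50 values were extrapolated from 10-dose inhibition curves.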

Data set [2] deals with TXNDC5. Description: Insulin reduction assay. It counts as biochemical. A digest of the protocol: as §1
For data set [3], the system named is PDIA4. Description: Insulin reduction assay. It counts as biochemical. A digest of the protocol:
as §1

Data set [4] has as its system PDIA6. Description: Insulin reduction assay. The class given is biochemical. The method in brief:
as §1

Data set [5] relates to MM cells. The experiment in a line: Single-agent anti-MM cell viability. The class given is cell-based, human. The settings on record: read-out: EC50, single-agent anti-MM activity; 24 h of exposure. A digest of the protocol: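 Myeloma cells were seeded at 3×10^4 cells/well and exposed to test compound alone. Viability was read by CellTiter-Glo luminescence (470 nm, 1-s integration), and EC50 was derived from dose–response curves.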

For data set [6], the system named is normal cells. Description: PI sensitization in normal cells. The class given is cell-based. The settings on record: PBMCs, WBCs, MRC-5, Wi-38, HFF, MEF; Btz and Crflz. A digest of the protocol:
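Normal human PBMCs, lymphocytes, lung (MRC-5, Wi-38) and foreskin (HFF) fibroblasts, and mouse MEF fibroblasts were seeded at 3×10^4 cells/well. Cells received 8-dose Btz or Crflz curves with or without 5 µM test compound. Viability was measured by CellTiter-Glo luminescence. Fold change = PI EC50 without / EC50 with test compound; >1 denotes sensitization, <1 protection.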

The test system of data set [7] is MM.1S BzR cells. Description: Btz re-sensitization of PI-resistant MM cells. The class given is cell-based. The settings on record: screening hit, low micromolar E61.
For data set [8], the system named is 20S proteasome. Description: Chymotrypsin-like activity of the 20S proteasome. It counts as biochemical.
The target in data set [9] is PDIA1 (Homo sapiens, UniProt P07237). Description: Insulin reduction assay. The class given is biochemical. A digest of the protocol:
as §1

The test system of data set [10] is MM.1S BzR cells. Description: Effect on lenalidomide or doxorubicin cytotoxicity. It counts as cell-based.
A short description of data set [11]: Stability against oxidative metabolism by human liver microsomes. It counts as in vitro ADME.
Data set [12] concerns RPMI-8226 cells. The experiment in a line: Effect on dexamethasone activity in dexamethasone resistant cells. The note with it: dexamethasone resistant RPMI-8226 cells. The class given is cell-based.
The test system of data set [13] is MM.1S BzR cells. The experiment in a line: NSG mouse xenotransplant model with MM.1S BzR cells. It counts as in vivo. The method in brief: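 Mice implanted i.v. with PI-resistant MM.1S BzR cells; test compound at 50 mg/kg i.p. daily versus vehicle, from day 21 post-implant. Read-out: Kaplan–Meier survival. In a parallel cohort, mice were sacrificed on day 49 and % CD138+ cells in bone marrow biopsies was quantified (vehicle N=8, treated N=7), compared by t-test.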

Data set [14] deals with MM.1S cells. It counts as in vivo.
The test system of data set [15] is MM cells. Description: PI sensitization of MM cell lines. The class given is cell-based, human.
Data set [16] in a line: Stability in serum, simulated gastric and intestinal fluids. It counts as in vitro ADME.
For data set [17] the following is noted: mouse, in vivo.
Data set [18] is described as follows: Pharmacokinetics in CD-1 mice. The class given is in vivo, mouse. The method in brief:
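CD-1 mice received a single dose of test compound, either i.v. at 2 mg/kg or p.o. at 5 mg/kg. Plasma drug concentrations were followed over 24 h by an optimized LC-MS method. Oral bioavailability and terminal half-life were derived from these plasma profiles.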

In data set [19] the test system is Vk*MYC transgenic mice. Description: Vk*MYC transgenic mouse model of MM. It counts as in vivo. The note with it: 2 mg/kg i.p. days 1, 3, 5 of each week for 2 weeks; three mice; P=0.0135.
Setting [20] is: E64FC26 2 mg/kg i.p. 3 days/week, N=9.

Where two headings read alike, the source gives them in different places.

Sequence of PDIA1 (P07237 18-508): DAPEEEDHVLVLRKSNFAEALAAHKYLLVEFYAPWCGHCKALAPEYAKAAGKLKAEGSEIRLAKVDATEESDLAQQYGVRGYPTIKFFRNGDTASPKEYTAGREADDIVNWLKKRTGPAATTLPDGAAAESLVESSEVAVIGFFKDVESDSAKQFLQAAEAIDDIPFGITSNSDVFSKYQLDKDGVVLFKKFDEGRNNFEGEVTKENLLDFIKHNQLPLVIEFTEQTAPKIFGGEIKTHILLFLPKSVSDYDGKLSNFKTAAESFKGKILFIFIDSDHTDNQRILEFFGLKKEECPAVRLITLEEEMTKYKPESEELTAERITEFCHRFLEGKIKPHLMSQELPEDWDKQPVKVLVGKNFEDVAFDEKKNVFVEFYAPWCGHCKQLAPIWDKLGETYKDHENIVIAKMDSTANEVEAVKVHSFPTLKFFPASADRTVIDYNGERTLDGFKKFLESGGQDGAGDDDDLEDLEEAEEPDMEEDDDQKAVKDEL

With PACMA 31 [reference compound], the “inhibition of PDIA3 (qualitative)” value in data set [1] is reported as “failed to inhibit”. For the same molecule, in [2], the “inhibition of TXNDC5 (qualitative)” value is “inhibited”. Also, the “inhibition of PDIA4 (qualitative)” value in data set [3] was “inhibited”. The “inhibition of PDIA6 (qualitative)” value in data set [4] is “inhibited”.

For the molecule `CCCCCCCCOC(=O)/C=C/c1ccc(O)c(O)c1` [E61, n-octyl caffeate], the concentration for a half-maximal effect (EC50) in data set [5] is 18.3 µM. Moreover, the “enhancement of the cytotoxic effects of PIs in normal cells” value in data set [6] is recorded as “failed to enhance”. In data set [7], the “enhancement of Btz cytotoxicity” value is above 6 fold. Further, in data set [8], the “inhibition of chymotrypsin-like activity of the 20S proteasome” value is reported as “did not inhibit”. Besides, the “IC50 in vitro (PDI assay, qualitative)” value in data set [9] was “high micromolar”. In [10], the “effect on lenalidomide or doxorubicin cytotoxicity” value was “did not affect”. In addition, in [11], the “calculated intrinsic clearance in human liver microsomes” value was 97.6 ± 6.0 µL/min/mg. In [12], the “effect on dexamethasone activity” value was “no effect”. In addition, the “number of CD138+ MM cells in bone marrow” value in [13] (50 mg/kg i.p. daily, sacrificed on day 49, P=0.007) is “significant reduction”. Besides, the “treated mice that never reached the survival endpoint” value in data set [13] (50 mg/kg/day i.p.) was 4 of the 11. In addition, the median survival in data set [13] (50 mg/kg/day i.p., continuous dosing, vehicle 51 days) is on record as 62 days. Moreover, in data set [13] (50 mg/kg/day i.p., continuous dosing, vs vehicle, N=11), the “prolongation of median survival” value is reported as 11 days. For the same molecule, in data set [13] (continuous dosing for 40+ days, 50 mg/kg/day i.p.), the “tolerability (overt signs of distress, body weight)” value is listed as “well tolerated”.

Regarding `CC(C)C[C@H](NC(=O)[C@H](Cc1ccccc1)NC(=O)c1cnccn1)B(O)O` [Btz, bortezomib, reference compound], in [14] (Btz 0.25 mg/kg i.p. 2 days/week, E64FC26 2 mg/kg i.p. 3 days/week, N=8), the “increase in median survival over vehicle” value was 6 days.

In the case of `O=C(O)/C=C/c1ccc(O)c(O)c1` [caffeic acid, reference compound], the “PDI reductase activity in vitro (qualitative)” value in data set [9] is “no activity”. For the same molecule, in data set [15], the “enhancement of the sensitivity of MM cells to PIs (qualitative)” value is on record as “failed to enhance”.

Regarding `CCCCCCCC/C=C1\C=C(C(F)(F)F)c2cc(O)c(O)cc21` [E64FC26], the EC50 in [5] was 0.59 µM. In addition, the “inhibition of PDIA3 (qualitative)” value in data set [1] was “inhibited”. In [2], the “inhibition of TXNDC5 (qualitative)” value is “inhibited”. Moreover, in [9], the “potency relative to E61 as inhibitor of PDI activity in vitro” value is on record as above 50 times. Moreover, in data set [9] (read-out: IC50 against PDIA1, insulin reduction assay), the IC50 was 1.9 ± 0.1 µM. In addition, the “inhibition of PDIA4 (qualitative)” value in data set [3] was “inhibited”. The “calculated intrinsic clearance in human liver microsomes” value in [11] is 6.22 ± 0.98 µL/min/mg. Further, in [14] (setting [20]), the “increase in median survival over vehicle” value turned out to be 2 weeks and the “increase in median survival over vehicle (percent)” value is given as 40%. In [14] (E64FC26 2 mg/kg i.p. 3 days/week, vehicle 0% (0/9)), the “mice alive on day 36” value was determined as 100%. The “overt toxicity or body weight fluctuations” value in [14] (mouse, in vivo) was “No overt toxicity or body weight fluctuations”. Also, the “stability in serum, simulated gastric and intestinal fluids, and human liver microsomes compared to E61” value in data set [16] is “increased stability”. For the same molecule, in [17], the “blood serum chemistry markers (toxicology)” value is “mild thrombocytopenia and neutropenia”. Moreover, in data set [18] (p.o. 5 mg/kg, i.v. 2 mg/kg), the oral bioavailabilty worked out at 34%. The Cmax in data set [18] (read-out: maximum concentration (Cmax), single oral dose of 5 mg/kg, plasma) was around 400 nM. The molecule further registered a terminal half-life in data set [18] (single oral dose of 5 mg/kg) of 9.5 h. Also, the “average decrease in serum M-protein” value in data set [19] is 33 ± 7.9%. Further, the “inhibition of PDIA6 (qualitative)” value in data set [4] was “inhibited”. In addition, the “potency relative to E61 in cellular models of PI sensitization” value in data set [15] is above 10 times. In [15] (MM.1S BzR and U266 BzR cells, Btz), the “concentrations highly synergistic with PIs” value is given as at least 200 nM. In addition, the “average increase in PI sensitivity” value in data set [15] (cells treated with empirically determined EC10–20 of the PDI inhibitor) is on record as 6–7 fold.
